One test concerns MT4. The test can be described thus: Cytotoxicity against mock-infected human MT4 cells assessed as reduction in cell viability measured after 5 days by MTT assay. The class given is functional. The following applies: MT4, 120 h, time 5 day. The method in brief: (§1)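 MT-4 cells (exponentially growing, resuspended at 6 × 10⁵ cells/mL) were seeded onto serial five-fold compound dilutions and infected with 100–300 CCID₅₀ virus stock, or given medium only (mock). Viability was read by MTT at 540 and 690 nm five days after infection, using the median OD of three wells. EC₅₀ is 50% protection from viral cytopathicity. CC₅₀ is 50% loss of viability in mock-infected cells.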
Background: Tetrazolium assays rely on reduction of a dye to a coloured formazan, in cell work by metabolically active cells.

Test [1] concerns Human immunodeficiency virus 1. The test can be described thus: Antiviral activity against wild type HIV1 3B infected in human MT4 cells assessed as protection against virus-induced cytopathic effect incubated for 5 days by MTT assay. It is filed as functional, organism-based. The following applies: Human immunodeficiency virus 1, 3B, MT4, 120 h. The method in brief: as §1
(In general: Protection from cytopathic effect is a common read-out in antiviral testing.)

The target of test [2] is Human immunodeficiency virus type 1 reverse transcriptase (Human immunodeficiency virus 1, UniProt Q72547). Kind of test: Inhibition of wild type HIV1 Reverse transcriptase RNase H expressed in Escherichia coli using 5'-UUUUUUUUUAGGAUACAUAUGGUUAAAGU-3' oligonucleotide as substrate and DNA21P as primer in presence of [gamma32P]-ATP by PAGE analysis. The method, boiled down: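 Wild-type HIV-1 BH10 RT was expressed in E. coli and purified. RNase H activity was measured on a 31-nt RNA, 5′-³²P-labelled, annealed to a 21-nt DNA (31T/21P). Cleaved substrate was quantified without inhibitor (5% DMSO) and with compound over 0.2–100 µM. IC₅₀ values were taken from dose-response curves.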

For test [3], the system named is Human immunodeficiency virus 1. Kind of test: Antiviral activity against HIV1 RES056 infected in human MT4 cells assessed as protection against virus-induced cytopathic effect incubated for 5 days by MTT assay. It is filed as functional, organism-based. The following applies: Human immunodeficiency virus 1, RES056, MT4, 120 h. The method, boiled down: as §1
The test system of test [4] is Human immunodeficiency virus 2. Kind of test: Antiviral activity against HIV2 ROD infected in human MT4 cells assessed as protection against virus-induced cytopathic effect incubated for 5 days by MTT assay. The following applies: Human immunodeficiency virus 2, ISOLATE ROD, MT4, 120 h.
The subject of test [5] is Human immunodeficiency virus 1. The test can be described thus: Antiviral activity against HIV1 harboring reverse transcriptase Y188L mutant infected in human MT4 cells assessed as protection against virus-induced cytopathic effect incubated for 5 days by MTT assay. The class given is functional, organism-based. The conditions noted are these: Human immunodeficiency virus 1, MT4, 120 h. The method, boiled down: (§2)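 MT-4 cells (exponentially growing, resuspended at 6 × 10⁵ cells/mL) exposed to serial five-fold compound dilutions, then infected with mutant HIV-1 stock at 100–300 CCID₅₀; mock-infected wells run in parallel for cytotoxicity. Viability read by MTT at 540 and 690 nm on day 5. Median OD of three wells used; EC₅₀ is the concentration giving 50% protection from viral cytopathicity.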

In test [6] the test system is Human immunodeficiency virus 1. Kind of test: Antiviral activity against HIV1 harboring reverse transcriptase V106A/F227 mutant infected in human MT4 cells assessed as protection against virus-induced cytopathic effect incubated for 5 days by MTT assay. The class given is functional, organism-based. The following applies: Human immunodeficiency virus 1, MT4, 120 h. The method, boiled down: as §2

The test system of test [7] is Human immunodeficiency virus 1. Kind of test: Antiviral activity against HIV1 L1001 infected in human MT4 cells assessed as protection against virus-induced cytopathic effect incubated for 5 days by MTT assay. It is filed as functional, organism-based. The following applies: Human immunodeficiency virus 1, L1001, MT4, 120 h. The method, boiled down: as §2
Test [8] relates to Human immunodeficiency virus 1. The test can be described thus: Antiviral activity against HIV1 harboring reverse transcriptase K103N mutant infected in human MT4 cells assessed as protection against virus-induced cytopathic effect incubated for 5 days by MTT assay. The conditions noted are these: Human immunodeficiency virus 1, MT4, 120 h. The class given is functional, organism-based. The method, boiled down: as §2

The subject of test [9] is Human immunodeficiency virus 1. Kind of test: Antiviral activity against HIV1 harboring reverse transcriptase Y181C mutant infected in human MT4 cells assessed as protection against virus-induced cytopathic effect incubated for 5 days by MTT assay. The class given is functional, organism-based. The following applies: Human immunodeficiency virus 1, MT4, 120 h. The method in brief: as §2

The subject of test [10] is Human immunodeficiency virus 1. Kind of test: Antiviral activity against HIV1 harboring reverse transcriptase E138K mutant infected in human MT4 cells assessed as protection against virus-induced cytopathic effect incubated for 5 days by MTT assay. The class given is functional, organism-based. The following applies: Human immunodeficiency virus 1, MT4, 120 h.
Test [11] has as its target Human immunodeficiency virus type 1 reverse transcriptase (Human immunodeficiency virus 1) (UniProt Q72547). Kind of test: Inhibition of wild type HIV1 Reverse transcriptase RNase H expressed in Escherichia coli at 50 uM using 5'-UUUUUUUUUAGGAUACAUAUGGUUAAAGU-3' oligonucleotide as substrate and DNA21P as primer in presence of [gamma32P]-ATP by PAGE analysis relative to control.

Test [12] has the same target. Kind of test: Inhibition of wild type HIV1 Reverse transcriptase RNase H expressed in Escherichia coli at 100 uM using 5'-UUUUUUUUUAGGAUACAUAUGGUUAAAGU-3' oligonucleotide as substrate and DNA21P as primer in presence of [gamma32P]-ATP by PAGE analysis relative to control.

pEC50, pIC50: −log10 of the molar value.

The CC50 is the concentration that lowers cell viability or growth by half. The term pEC50 denotes −log10 of the EC50, conventionally taken in molar units. By pIC50 is commonly meant the negative decadic logarithm of the IC50, by convention in mol/L. For the compound `Cc1c(O)c([N+](=O)[O-])cc2cc(C(=O)Nc3ccc(O)c(C(=O)O)c3)c(=O)oc12`, the CC50 in the test with MT4 was over 312 µM. In addition, the pEC50 is 3.92 in [1], 3.95 in test [3] and 3.92 in [4]. The negative-log IC50 (pIC50) in test [2] was 5.00.
For `Cc1ccnc2c1NC(=O)c1cccnc1N2C1CC1` [NEVIRAPINE], the CC50 in the test on MT4 was over 15 µM. Besides, the pEC50 in test [1] is 5.72; in [5], under 5.53; in test [6], under 5.24; in test [3], under 4.82; in [7], 6.15; in test [8] it was 5.55.
For the compound `O=C(O)c1cc(NC(=O)c2cc3cc([N+](=O)[O-])c(O)c(O)c3oc2=O)ccc1O`, in the test with MT4, the 50% cytotoxic concentration (CC50) is over 310 µM. The negative logarithm of the EC50 (pEC50) in [1] is 4.00; in test [3] it was 3.97; in test [4], 3.94. Moreover, the pIC50 in test [2] is 4.68.
Take `CCCN(C(=O)c1cc2cc([N+](=O)[O-])c(O)c(O)c2oc1=O)[C@@H]1CCc2nc(N)sc2C1`: the CC50 in the test on MT4 is over 271 µM. Moreover, the pEC50 in test [1] is 4.55; in test [3], 4.71; in test [4] it was 3.84. Moreover, in test [2], the pIC50 was 4.35.
Turning to `O=C(c1cc2cc([N+](=O)[O-])c(O)c(O)c2oc1=O)N1CCCN(S(=O)(=O)c2ccc3ccncc3c2)CC1`, the CC50 in the test on MT4 is over 231 µM. Besides, the results for the pEC50 in [1], in test [3] and in [4] were 4.08, 3.91 and under 3.64, respectively. In addition, the negative logarithm of the IC50 (pIC50) in test [2] is 4.16.
For `CCC1CCN(C2CCN(C(=O)c3cc4cc([N+](=O)[O-])c(O)c(O)c4oc3=O)CC2)CC1`, the cytotoxic concentration (CC50) with MT4 is over 280 µM. The pEC50 was 3.68 in test [1], 3.67 in test [3] and under 3.55 in test [4]. Besides, the pIC50 in test [2] is under 3.60.
In the case of `COC(=O)c1cc(NC(=O)c2cc3cc([N+](=O)[O-])c(O)c(O)c3oc2=O)ccc1O`, the CC50 in the test on MT4 is over 300 µM. Besides, the pEC50 was 5.40 in [1]; 4.35 in test [5]; 4.00 in [6]; 4.78 in test [7]; 4.65 in test [9]; 3.77 in [4]. Also, the pEC50 in test [8] was 5.25; in test [10], 4.65. Besides, the pIC50 in test [2] is 4.91.
As a reminder, the inhibition is the percentage by which the read-out fell short of the control. In the case of `O=C(NC1CCN(Cc2cccc(Cl)c2)CC1)c1cc2cc([N+](=O)[O-])c(O)c(O)c2oc1=O`, the cytotoxic concentration (CC50) with MT4 was 143 µM. The pEC50 in test [1] and in [4] was under 3.84 throughout. The inhibition was under 10% in test [11] and 72.5% in [12]. For the same compound, the pIC50 in [2] is under 4.30.
